In ChEMBL document CHEMBL1125300, “Synthesis and biological activity of trans(+-)-N-methyl-2-(3-pyridyl)-2-tetrahydrothiopyrancarbothioamide 1-oxide (RP 49356) and analogues: a new class of potassium channel opener” (1992) one finds ED30 and IC90 data, which are given here for 45 molecules.

Broadly, the IC90 is the point of the concentration-response curve where the effect stands at 90%. Low readings indicate an effect from little substance, high ones a need for much substance.

Molecules are shown by their SMILES.

The first assay has as its system Rattus norvegicus. Put plainly: The compound was evaluated for hypotensive activity in anaesthetized Sprague Dawley rats on intravenous administration. It is filed as functional.
Settings: not given
The essentials: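 Male Sprague Dawley rats (280–350 g), pentobarbitone 60 mg/kg ip, ventilated; carotid blood pressure recorded. 15-min iv infusion via jugular vein, one per rat, vehicle PEG 200 with 0.01 N HCl diluted 1:10 in saline. Max MBP change over ≥30 min; two or more doses in 3–4 rats; dose giving 30 mmHg fall by linear regression vs log dose.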
For `C/N=C(\S)[C@]1(c2cccnc2)CCCCS1`, the ED30 is 1.5 mg/kg.
For the molecule `C/N=C(\S)[C@]1(c2ccc(Cl)c(Cl)c2)CCCC[S+]1[O-]` (some centres not stated), the ED30 came to 1.28 mg/kg.
`CCCC/N=C(\S)[C@]1(c2cccnc2)CCCC[S+]1[O-]` (some centres not stated) showed an ED30 of 1.5 mg/kg.
On the same count and under the same terms, the figure for `CC/N=C(\S)[C@]1(c2cccnc2)CCCC[S+]1[O-]` (some centres not stated) is 0.15 mg/kg; for `C/N=C(\S)[C@]1(c2cccc(C#N)c2)CCCC[S+]1[O-]` (some centres not stated) it is 0.63 mg/kg; for `C/N=C(\S)[C@]1(c2cnc3ccccc3c2)CCCC[S+]1[O-]` (some centres not stated) it is 0.04 mg/kg.
Molecule `CC1(C)Oc2ccc(C#N)cc2C(N2CCCC2=O)C1O` (configuration not stated) [CROMAKALIM] displayed an ED30 of 0.06 mg/kg.

A further assay is filed under the species Rattus norvegicus. Put plainly: In vitro inhibitory concentration producing 90% reduction in maximum contraction produced by KCl (20 mmol) in isolated aorta of rat. It is filed as functional.
Settings: not given
An outline of the steps: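 Isolated aortic tissue recorded isometrically via force-displacement transducers; equilibrated 90 min at 2 g resting tension, contracted with 20 mmol KCl, then cumulative concentration-response relaxation, each concentration added once the prior maximal effect developed. Glibenclamide 5 μM tested for reversal of relaxation. Drugs dissolved in DMSO. Mean EC90 ± SEM, number of experiments given.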
Regarding `C/N=C(/S)[C@]1(c2cccnc2)CCCC[S@@+]1[O-]` (stereo in doubt; 8a) [APRIKALIM], the IC90 worked out at 0.7 µM.
`C/N=C(/S)[C@]1(c2cccnc2)CCCC[S@@+]1[O-]` (stereo in doubt; 8b) [APRIKALIM] came in with an IC90 of 0.4 µM.
For `C/N=C(/S)[C@]1(c2cccnc2)CCCC[S@@+]1[O-]` (stereo in doubt; 8c) [APRIKALIM], the IC90 is above 30 µM.

The assay is the same for the next values; noted with them: Rattus norvegicus, Aorta.
`C/N=C(\S)C1(c2cccnc2)CCCC1` displayed an IC90 of 30 µM.
The molecule `C/N=C(/S)[C@]1(c2cccnc2)CCCCS1(=O)=O` gave an IC90 above 30 µM.
`C/N=C(\S)[C@]1(c2cccnc2)CCCO1` displayed an IC90 above 30 µM.
Consider `C/N=C(\S)C1(c2cccnc2)CCCCC1`, for which the IC90 was 3 µM. That is a single-digit micromolar value.
`C/N=C(\S)C1(c2cccnc2)SCCCS1` had an IC90 above 30 µM.
Take `C/N=C(\S)[C@]1(c2cccnc2)CCCCS1`: the IC90 was above 30 µM.
The same measure, in the same setting: the figure for `C/N=C(\S)[C@]1(c2cccnc2)CCCS1` is above 30 µM.
On to `CNC(=S)[C@]1(c2cccnc2)CCCC[S@+]1[O-]`, for which the 90% effect concentration (IC90) is above 30 µM.
Same read-out and setting: the figure for `C/N=C(\S)[C@]1(c2cccnc2)OCCCS1` is above 30 µM; for `C/N=C(\S)[C@]1(c2ccncc2)CCCC[S+]1[O-]` (some centres not stated) it is 25 µM; for `C/N=C(\S)[C@]1(c2cccc(F)c2)CCCC[S+]1[O-]` (some centres not stated) it is 7 µM.
`COC(=O)CC/N=C(\S)[C@]1(c2cccnc2)CCCC[S+]1[O-]` (some centres not stated): the IC90 was above 30 µM.
As to `COC(=N)[C@]1(c2cccnc2)CCCC[S+]1[O-]` (some centres not stated), the IC90 is above 30 µM.
The same measure, in the same setting: the figure for `CNC(=O)[C@]1(c2cccnc2)CCCC[S+]1[O-]` (some centres not stated) is above 30 µM; for `[O-][S+]1CCCC[C@]1(CO)c1cccnc1` (some centres not stated) it is above 30 µM; for `N#C[C@]1(c2cccnc2)CCCC[S+]1[O-]` (some centres not stated) it is above 30 µM.
As to `C/N=C(\S)[C@]1(c2cccc(C(F)(F)F)c2)CCCC[S+]1[O-]` (some centres not stated), the concentration for an effect of 90% (IC90) is 0.8 µM.
On to `C/N=C(\S)[C@]1(c2cc(Cl)cc(Cl)c2)CCCC[S+]1[O-]` (some centres not stated), for which the 90% effect concentration (IC90) worked out at 0.4 µM. Compared with the last molecule, the IC90 is about 2-fold lower.
`C/N=C(\S)[C@]1(c2ccc(Cl)c(Cl)c2)CCCC[S+]1[O-]` (some centres not stated): the IC90 stood at 0.3 µM.
The molecule `C/N=C(\S)[C@]1(c2nc3ccccc3s2)CCCC[S+]1[O-]` (some centres not stated) showed a 90% effect concentration (IC90) of 29 µM.
Regarding `C/N=C(\S)[C@]1(c2ccccc2)CCCC[S+]1[O-]` (some centres not stated), the 90% effect concentration (IC90) is 9.5 µM. Against the preceding molecule, the IC90 is about 3.1-fold lower.
`CCCC/N=C(\S)[C@]1(c2cccnc2)CCCC[S+]1[O-]` (some centres not stated) displayed a 90% effect concentration (IC90) of 8 µM.
In turn, `C/N=C(\S)[C@]1(c2ccc3ccccc3c2)CCCC[S+]1[O-]` (some centres not stated) gave an IC90 of 2 µM.
`C/N=C(\S)[C@]1(c2cnc(-c3ccccc3)s2)CCCC[S+]1[O-]` (some centres not stated) gave an IC90 of 4 µM.
For `C/N=C(\S)[C@]1(c2ccc(Cl)cc2)CCCC[S+]1[O-]` (some centres not stated), the IC90 is 2.8 µM.
Still for that read-out and setting: the same measure for `C/N=C(\S)[C@]1(c2ccc(-c3ccccc3)cc2)CCCC[S+]1[O-]` (some centres not stated): 12 µM.
Take `CC/N=C(\S)[C@]1(c2cccnc2)CCCC[S+]1[O-]` (some centres not stated): the 90% effect level (IC90) was put at 0.3 µM. This IC90 is about 40-fold lower than that of the molecule before.
The same measure, in the same setting: the same measure for `C/N=C(\S)[C@]1(c2cccc(C(N)=O)c2)CCCC[S+]1[O-]` (some centres not stated): 12 µM; for `C/N=C(\SC)[C@]1(c2cccnc2)CCCC[S+]1[O-]` (some centres not stated): above 30 µM; for `C/N=C(\S)[C@]1(c2ccns2)CCCC[S+]1[O-]` (some centres not stated): 7 µM.
Consider `O=C(O)CC/N=C(\S)[C@]1(c2cccnc2)CCCC[S+]1[O-]` (some centres not stated), for which the IC90 is above 30 µM.
Consider `C/N=C(\S)[C@]1(c2ccc(Cl)nc2)CCCC[S+]1[O-]` (some centres not stated), for which the IC90 turned out to be 0.3 µM.
The molecule `C/N=C(\S)[C@]1(c2ccccn2)CCCC[S+]1[O-]` (some centres not stated) registered an IC90 above 30 µM.
Consider `N/N=C(\S)[C@]1(c2cccnc2)CCCC[S+]1[O-]` (some centres not stated), for which the concentration for an effect of 90% (IC90) is above 30 µM.
On the same count and under the same terms, the same measure for `[O-][S+]1CCCC[C@]1(CS)c1cccnc1` (some centres not stated): above 30 µM.
`CCC/N=C(\S)[C@]1(c2cccnc2)CCCC[S+]1[O-]` (some centres not stated) displayed an IC90 of 0.6 µM. That is a sub-micromolar value.
Same read-out and setting: the figure for `CC(C)/N=C(\S)[C@]1(c2cccnc2)CCCC[S+]1[O-]` (some centres not stated) is 10 µM; for `C/N=C(\S)[C@]1(c2cccc(C(=O)O)c2)CCCC[S+]1[O-]` (some centres not stated) it is above 30 µM; for `[O-][S+]1CCCC[C@]1(/C(S)=N/c1ccccc1)c1cccnc1` (some centres not stated) it is above 30 µM.
`C/N=C(\S)[C@]1(c2cccc(C#N)c2)CCCC[S+]1[O-]` (some centres not stated) came in with an IC90 of 1.6 µM. This lies in the single-digit micromolar range.
As to `C/N=C(\S)[C@]1(c2cnc3ccccc3c2)CCCC[S+]1[O-]` (some centres not stated), the IC90 worked out at 0.06 µM.
In the case of `CC1(C)Oc2ccc(C#N)cc2C(N2CCCC2=O)C1O` (configuration not stated) [CROMAKALIM], it took 0.2 µM to reach the 90% level (IC90). Compared with the last molecule, the IC90 is about 3.3-fold higher.
